Laboratory results: ChEMBL document CHEMBL1275348, “Design, synthesis, and evaluation of duocarmycin O-amino phenol prodrugs subject to tunable reductive activation” (J Med Chem, 2010)
pIC50: −log10 of the molar value. The source made the active and inactive calls. The calls are words filed in the database; no cut-off is given here.

Key:
L1210 [1] = assay: Cytotoxicity against mouse L1210 cells; format: functional, cell-based
L1210 [2] = assay: Antitumor activity against mouse L1210 cells xenografted in DBA/2J mouse assessed as survival at 100 mg/kg, ip administered 3 times on day 1, 5 and 9 postimplantation; format: functional, organism-based
Procedure, shortened: (§1)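 Syngeneic L1210 leukemia cells (1 × 10^6) were injected i.p. into DBA/2J mice on day 0. Ten mice were randomly assigned per treatment or vehicle group. Compounds were formulated in 30% DMSO plus 0.7% glucose solution and injected i.p. on days 1, 5 and 9. Animals were monitored daily and weighed three times weekly, with the study running 120 days.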

L1210 [3] = assay: Antitumor activity against mouse L1210 cells xenografted in DBA/2J mouse at 10 mg/kg, ip administered 3 times on day 1, 5 and 9 postimplantation relative to control; format: functional; conditions: route intraperitoneal
Procedure, shortened: (§2)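 DBA/2J mice received syngeneic L1210 cells (1 × 10^6) i.p. on day 0. Groups of ten mice were randomised to drug or vehicle. Dosing was i.p. on days 1, 5 and 9 in 30% DMSO plus 0.7% glucose solution. Animals were checked daily and weighed three times per week. The study ran 120 days, with survival compared against untreated controls.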

L1210 [4] = assay: Antitumor activity against mouse L1210 cells xenografted in DBA/2J mouse assessed as mean survival period at 30 mg/kg, ip administered 3 times on day 1, 5 and 9 postimplantation; format: functional; conditions: route intraperitoneal; procedure, shortened: as §1
L1210 [5] = assay: Antitumor activity against mouse L1210 cells xenografted in DBA/2J mouse at 30 mg/kg, ip administered 3 times on day 1, 5 and 9 postimplantation relative to control; format: functional; conditions: route intraperitoneal; procedure, shortened: as §2
L1210 [6] = assay: Antitumor activity against mouse L1210 cells xenografted in DBA/2J mouse assessed as survival at 30 mg/kg, ip administered 3 times on day 1, 5 and 9 postimplantation; format: functional, organism-based; procedure, shortened: as §1
L1210 [7] = assay: Antitumor activity against mouse L1210 cells xenografted in DBA/2J mouse at 200 mg/kg, ip administered 3 times on day 1, 5 and 9 postimplantation relative to control; format: functional; conditions: route intraperitoneal; procedure, shortened: as §1
L1210 [8] = assay: Antitumor activity against mouse L1210 cells xenografted in DBA/2J mouse assessed as mean survival period at 10 mg/kg, ip administered 3 times on day 1, 5 and 9 postimplantation; format: functional; conditions: route intraperitoneal; procedure, shortened: as §1
L1210 [9] = assay: Antitumor activity against mouse L1210 cells xenografted in DBA/2J mouse at 100 ug/kg, ip administered 3 times on day 1, 5 and 9 postimplantation relative to control; conditions: route intraperitoneal
L1210 [10] = assay: Antitumor activity against mouse L1210 cells xenografted in DBA/2J mouse assessed as mean survival period at 60 mg/kg, ip administered 3 times on day 1, 5 and 9 postimplantation; format: functional; conditions: route intraperitoneal; procedure, shortened: as §1
L1210 [11] = assay: Antitumor activity against mouse L1210 cells xenografted in DBA/2J mouse assessed as mean survival period at 100 mg/kg, ip administered 3 times on day 1, 5 and 9 postimplantation; format: functional; conditions: route intraperitoneal; procedure, shortened: as §1
L1210 [12] = assay: Antitumor activity against mouse L1210 cells xenografted in DBA/2J mouse at 60 ug/kg, ip administered 3 times on day 1, 5 and 9 postimplantation relative to control; conditions: route intraperitoneal
L1210 [13] = assay: Antitumor activity against mouse L1210 cells xenografted in DBA/2J mouse assessed as survival at 10 mg/kg, ip administered 3 times on day 1, 5 and 9 postimplantation; format: functional, organism-based; procedure, shortened: as §1
L1210 [14] = assay: Antitumor activity against mouse L1210 cells xenografted in DBA/2J mouse assessed as mean survival period at 200 mg/kg, ip administered 3 times on day 1, 5 and 9 postimplantation; format: functional; conditions: route intraperitoneal; procedure, shortened: as §1
L1210 [15] = assay: Antitumor activity against mouse L1210 cells xenografted in DBA/2J mouse assessed as survival at 200 mg/kg, ip administered 3 times on day 1, 5 and 9 postimplantation; format: functional, organism-based; procedure, shortened: as §1
L1210 [16] = assay: Antitumor activity against mouse L1210 cells xenografted in DBA/2J mouse assessed as survival at 60 mg/kg, ip administered 3 times on day 1, 5 and 9 postimplantation; format: functional, organism-based; procedure, shortened: as §1
L1210 [17] = assay: Antitumor activity against mouse L1210 cells xenografted in DBA/2J mouse at 50 mg/kg, ip administered 3 times on day 1, 5 and 9 postimplantation relative to control; format: functional; conditions: route intraperitoneal; procedure, shortened: as §1
L1210 [18] = assay: Antitumor activity against mouse L1210 cells xenografted in DBA/2J mouse assessed as mean survival period at 500 mg/kg, ip administered 3 times on day 1, 5 and 9 postimplantation; format: functional; conditions: route intraperitoneal; procedure, shortened: as §1
L1210 [19] = assay: Antitumor activity against mouse L1210 cells xenografted in DBA/2J mouse assessed as mean survival period at 250 mg/kg, ip administered 3 times on day 1, 5 and 9 postimplantation; format: functional; conditions: route intraperitoneal; procedure, shortened: as §1
L1210 [20] = assay: Antitumor activity against mouse L1210 cells xenografted in DBA/2J mouse assessed as mean survival period at 50 mg/kg, ip administered 3 times on day 1, 5 and 9 postimplantation; format: functional; conditions: route intraperitoneal; procedure, shortened: as §1
L1210 [21] = assay: Antitumor activity against mouse L1210 cells xenografted in DBA/2J mouse at 500 mg/kg, ip administered 3 times on day 1, 5 and 9 postimplantation relative to control; format: functional; conditions: route intraperitoneal; procedure, shortened: as §1
L1210 [22] = assay: Antitumor activity against mouse L1210 cells xenografted in DBA/2J mouse assessed as survival at 50 mg/kg, ip administered 3 times on day 1, 5 and 9 postimplantation; format: functional, organism-based; procedure, shortened: as §1
L1210 [23] = assay: Antitumor activity against mouse L1210 cells xenografted in DBA/2J mouse at 250 mg/kg, ip administered 3 times on day 1, 5 and 9 postimplantation relative to control; format: functional; conditions: route intraperitoneal; procedure, shortened: as §1
[24] = Chemical stability of the compound in phosphate buffer of pH 7 assessed as half life; format: physicochemical
Procedure, shortened: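 The compound was held in pH 7.0 phosphate buffer for up to 72 h. Cleavage was followed as release of CBI-indole2, and the half-life was estimated from this.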

CC(C)(C)C(=O)NOc1cc2c(c3ccccc13)[C@@H](CCl)CN2C(=O)c1cc2cc(NC(=O)c3cc4ccccc4[nH]3)ccc2[nH]1
pIC50 (L1210 [1]): 8.46

COC(=O)NOc1cc2c(c3ccccc13)[C@H](CCl)CN2C(=O)c1cc2cc(NC(=O)c3cc4ccccc4[nH]3)ccc2[nH]1
Activity (L1210 [2]): inactive
T/C (L1210 [3]): 110%
Time (L1210 [4]): 29 days
T/C (L1210 [5]): 133%
pIC50 (L1210 [1]): 9.30
Activity (L1210 [6]): inactive
T/C (L1210 [7]): 145%
Time (L1210 [8]): 24 days
T/C (L1210 [9]): 122%
Time (L1210 [10]): 28 days
Time (L1210 [11]): 27 days
T/C (L1210 [12]): 126%
Activity (L1210 [13]): inactive
Time (L1210 [14]): 32 days
Activity (L1210 [15]): inactive
Activity (L1210 [16]): inactive

NC(=O)NOc1cc2c(c3ccccc13)[C@@H](CCl)CN2C(=O)c1cc2cc(NC(=O)c3cc4ccccc4[nH]3)ccc2[nH]1
pIC50 (L1210 [1]): 7.52

O=C(Nc1ccc2[nH]c(C(=O)N3C[C@@H](CCl)c4c3cc(O)c3ccccc43)cc2c1)c1cc2ccccc2[nH]1 [SECO-CBI-INDOLE]
T/C (L1210 [3]): 192%
Time (L1210 [4]): 51 days
T/C (L1210 [5]): 230%
pIC50 (L1210 [1]): 10.52
Time (L1210 [8]): 42 days
T/C (L1210 [9]): 333%
Time (L1210 [10]): 78 days
Time (L1210 [11]): 73 days
T/C (L1210 [12]): 352%

COC(=O)NOc1cc2c(c3ccccc13)[C@@H](CCl)CN2C(=O)c1cc2cc(NC(=O)c3cc4ccccc4[nH]3)ccc2[nH]1
pIC50 (L1210 [1]): 8.05

COc1c(O)c2c(c3cc(C(=O)N4CCc5c4c(O)c(OC)c4[nH]c(C(=O)N6C[C@H]7C[C@@]78C6=CC(=O)c6[nH]cc(C)c68)cc54)[nH]c13)CCN2C(N)=O [(+)-CC-1065]
pIC50 (L1210 [1]): 10.70

CC(C)(C)OC(=O)NOc1cc2c(c3ccccc13)[C@@H](CCl)CN2C(=O)c1cc2cc(NC(=O)c3cc4ccccc4[nH]3)ccc2[nH]1
pIC50 (L1210 [1]): 8.40

NC(=O)NOc1cc2c(c3ccccc13)[C@H](CCl)CN2C(=O)c1cc2cc(NC(=O)c3cc4ccccc4[nH]3)ccc2[nH]1
Activity (L1210 [2]): inactive
pIC50 (L1210 [1]): 8.96
T/C (L1210 [17]): 133%
Time (L1210 [18]): 71 days
T/C (L1210 [9]): 152%
Time (L1210 [19]): 39 days
Time (L1210 [20]): 29 days
T/C (L1210 [21]): 323%
Time (L1210 [11]): 33 days
Activity (L1210 [22]): inactive
T/C (L1210 [23]): 177%

CN(Oc1cc2c(c3ccccc13)[C@H](CCl)CN2C(=O)c1cc2cc(NC(=O)c3cc4ccccc4[nH]3)ccc2[nH]1)C(=O)OC(C)(C)C
pIC50 (L1210 [1]): 9.05

O=C(Nc1ccc2[nH]c(C(=O)N3C[C@H](CCl)c4c3cc(O)c3ccccc43)cc2c1)c1cc2ccccc2[nH]1
pIC50 (L1210 [1]): 9.05

CC(C)(C)OC(=O)NOc1cc2c(c3ccccc13)[C@H](CCl)CN2C(=O)c1cc2cc(NC(=O)c3cc4ccccc4[nH]3)ccc2[nH]1
T/C (L1210 [3]): 225%
Time (L1210 [4]): 58 days
T/C (L1210 [5]): 265%
pIC50 (L1210 [1]): 10.00
Time (L1210 [8]): 50 days
T/C (L1210 [9]): 389%
Time (L1210 [10]): 69 days
Time (L1210 [11]): 86 days
T/C (L1210 [12]): 315%

CC(C)(C)C(=O)NOc1cc2c(c3ccccc13)[C@H](CCl)CN2C(=O)c1cc2cc(NC(=O)c3cc4ccccc4[nH]3)ccc2[nH]1
pIC50 (L1210 [1]): 10.10
half-life [24]: 6 h

CN(Oc1cc2c(c3ccccc13)[C@@H](CCl)CN2C(=O)c1cc2cc(NC(=O)c3cc4ccccc4[nH]3)ccc2[nH]1)C(=O)OC(C)(C)C
pIC50 (L1210 [1]): 7.52
